The source of these data is ChEMBL document CHEMBL3593210, “Pentamidine analogs as inhibitors of [(3)H]MK-801 and [(3)H]ifenprodil binding to rat brain NMDA receptors” (Bioorg Med Chem, 2015).

Experiment [1] concerns the target Glutamate NMDA receptor. The experiment is described as follows: Displacement of [3H]-MK-801 from rat cortical membranes NMDA receptor by beta counting analysis in absence of spermine. The gist of the method: (§1)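 Membranes from rat frontoparietal cortex and hippocampus, prepared in 50 mM Tris acetate pH 7.0. 5 nM [3H]MK-801 was incubated with membranes (~1 mg wet tissue) for 3 h at 23 °C in 10 mM Tris acetate pH 7.0 with 10 µM glutamate and glycine, in triplicate, with or without 30 µM spermine. Compounds were tested at 3–4 concentrations. Nonspecific binding was set with 100 µM (S)-ketamine. Bound ligand was filtered and scintillation-counted. Spermine sensitivity = IC50 (with spermine)/IC50 (without).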
(Loss of bound radioactivity is the signal in a displacement assay; it reports binding, not function.)

The target in experiment [2] is Glutamate NMDA receptor. The experiment is described as follows: Displacement of [3H]-MK-801 from rat cortical membranes NMDA receptor by beta counting analysis in presence of 30 uM spermine. The gist of the method:
as §1

Experiment [3] deals with Glutamate NMDA receptor (Rattus norvegicus) (UniProt P35439+Q00959+Q00960+Q00961+Q62645+Q8VHN2+Q9R1M7). In words: Ratio of IC50 for displacement of [3H]-MK-801 from rat cortical membranes NMDA receptor in presence of 30 uM spermine to IC50 for displacement of [3H]-MK-801 from rat cortical membranes NMDA receptor in absence of 30 spermine. The gist of the method: as §1
Experiment [4] addresses Glutamate NMDA receptor. In words: Displacement of [3H]-ifenprodil from rat cortical membranes NMDA receptor by beta counting analysis in absence of spermine.

Where only a bound is given, the exact number is not on record here.

Broadly, the IC50 is the midpoint of a concentration-inhibition curve.

For `N=C(N)c1ccc(OCc2cccc(COc3ccc(C(=N)N)cc3)c2)cc1`, the values for the IC50 in experiment [1], in experiment [2] and in experiment [4] were 0.79 µM, 6.7 µM and 3.97 µM, respectively. For the same compound, the Ratio IC50 in experiment [3] came to 9.04.

As to `CC(C)NC(=N)c1ccc(NC(=O)c2cccc(C(=O)Nc3ccc(C(=N)NC(C)C)cc3)n2)cc1`, the IC50 was determined as 6.94 µM in experiment [1], 74.9 µM in experiment [2] and 49.4 µM in experiment [4]. The Ratio IC50 in experiment [3] stood at 10.8.

On to `CN(CCN(C)c1ccc(C(=N)N)cc1)c1ccc(C(=N)N)cc1`, for which the IC50 in experiment [1] came out at 2.71 µM; in experiment [2], 54.5 µM; in experiment [4], 16.9 µM. Also, in experiment [3], the Ratio IC50 was determined as 20.9.

For `N=C(N)c1ccc(NC(=O)CCCC(=O)Nc2ccc(C(=N)N)cc2)cc1`, the figures for the IC50 in experiment [1], in experiment [2] and in experiment [4] were 230 µM, 675 µM and 54.5 µM, respectively. For the same compound, in experiment [3], the Ratio IC50 was 2.81.

Turning to `N=C(N)c1ccc(NCCCNc2ccc(C(=N)N)cc2)cc1`, the IC50 in experiment [1] came out at 10 µM; in experiment [2], 148 µM; in experiment [4] it was 77.7 µM. Further, the Ratio IC50 in experiment [3] was found to be 17.

On to `N=C(N)c1ccc(N2CCN(c3ccc(C(=N)N)cc3)CC2)cc1`, for which the IC50 in experiment [1] amounted to 3.08 µM; in experiment [2], 70.7 µM; in experiment [4], 17 µM. In addition, the Ratio IC50 in experiment [3] came out at 26.2.

`N=C(N)c1ccc(OCc2ccc(COc3ccc(C(=N)N)cc3)cc2)cc1`: the IC50 in experiment [1] amounted to 5.24 µM; in experiment [2], 25.7 µM; in experiment [4], 10.8 µM. Also, the Ratio IC50 in experiment [3] stood at 5.25.

Consider `CN(CCCN(C)c1ccc(C(=N)N)cc1)c1ccc(C(=N)N)cc1`, for which the IC50 in experiment [1] worked out at 1.84 µM; in experiment [2], 24.7 µM; in experiment [4], 31.2 µM. Also, the Ratio IC50 in experiment [3] was 14.7.

As for `CCN(CCNc1ccc(C(=N)N)cc1)c1ccc(C(=N)N)cc1`, the IC50 worked out at 2.61 µM in experiment [1], 48.1 µM in experiment [2] and 13 µM in experiment [4]. Further, the Ratio IC50 in experiment [3] came out at 19.3.

Regarding `N=C(N)c1ccc(OCc2ccccc2COc2ccc(C(=N)N)cc2)cc1`, the IC50 in experiment [1] was found to be 1.46 µM; in experiment [2], 5.54 µM; in experiment [4] it was 1.42 µM. Further, in experiment [3], the Ratio IC50 was 4.

In the case of `N=C(N)c1ccc(COc2ccccc2OCc2ccc(C(=N)N)cc2)cc1`, the IC50 in experiment [1] came to 2.19 µM; in experiment [2], 18.4 µM; in experiment [4], 7.29 µM. For the same compound, the Ratio IC50 in experiment [3] is 10.1.

On to `CN(CCNc1ccc(C(=N)N)cc1)c1ccc(C(=N)N)cc1`, for which the IC50 in experiment [1] amounted to 3.18 µM; in experiment [2], 85.3 µM; in experiment [4], 7.14 µM. Besides, the Ratio IC50 in experiment [3] turned out to be 30.2.

As to `N=C(N)c1ccc(OC(=O)c2ccc(C(=O)Oc3ccc(C(=N)N)cc3)cc2)cc1` [BIS(4-CARBAMIMIDOYLPHENYL)TEREPHTHALATE], the concentration for half-maximal inhibition (IC50) is 10.8 µM in experiment [1], 46.6 µM in experiment [2] and 27 µM in experiment [4]. Also, the Ratio IC50 in experiment [3] was found to be 3.98.

With `CCN(CCN(CC)c1ccc(C(=N)N)cc1)c1ccc(C(=N)N)cc1`, the IC50 came to 1.14 µM in experiment [1], 13.8 µM in experiment [2] and 9.16 µM in experiment [4]. Moreover, in experiment [3], the Ratio IC50 was 11.8.

For `N=C(N)c1ccc(NCCNc2ccc(C(=N)N)cc2)cc1`, the IC50 in experiment [1] was determined as 2.01 µM; in experiment [2] it was 50.7 µM; in experiment [4] it was 0.76 µM. Also, the Ratio IC50 in experiment [3] came out at 30.2.

For the compound `N=C(N)c1ccc(NC(=O)c2cccc(C(=O)Nc3ccc(C(=N)N)cc3)n2)cc1`, the IC50 is 58.2 µM in experiment [1], 70.9 µM in experiment [2] and greater than 100 µM in experiment [4]. Further, the Ratio IC50 in experiment [3] was found to be 1.22.

Turning to `NCCCCCCCCc1ccc(CCCCN)s1`, the IC50 in experiment [1] came to 0.52 µM; in experiment [2], 6.1 µM; in experiment [4], 49.3 µM. Besides, the Ratio IC50 in experiment [3] was determined as 15.1.
